Laboratory results from publication PMC10213863 (Cell Reports Medicine, 2023).

Columns and labels:
TLR9 = molecular target: T1, TLR9 (Homo sapiens, UniProt Q9NR96); test: Ramos Blue reporter B cell line, ODN2006 stimulation; format: cell-based; conditions: Ramos cells
T1 sequence (Q9NR96 26-1032): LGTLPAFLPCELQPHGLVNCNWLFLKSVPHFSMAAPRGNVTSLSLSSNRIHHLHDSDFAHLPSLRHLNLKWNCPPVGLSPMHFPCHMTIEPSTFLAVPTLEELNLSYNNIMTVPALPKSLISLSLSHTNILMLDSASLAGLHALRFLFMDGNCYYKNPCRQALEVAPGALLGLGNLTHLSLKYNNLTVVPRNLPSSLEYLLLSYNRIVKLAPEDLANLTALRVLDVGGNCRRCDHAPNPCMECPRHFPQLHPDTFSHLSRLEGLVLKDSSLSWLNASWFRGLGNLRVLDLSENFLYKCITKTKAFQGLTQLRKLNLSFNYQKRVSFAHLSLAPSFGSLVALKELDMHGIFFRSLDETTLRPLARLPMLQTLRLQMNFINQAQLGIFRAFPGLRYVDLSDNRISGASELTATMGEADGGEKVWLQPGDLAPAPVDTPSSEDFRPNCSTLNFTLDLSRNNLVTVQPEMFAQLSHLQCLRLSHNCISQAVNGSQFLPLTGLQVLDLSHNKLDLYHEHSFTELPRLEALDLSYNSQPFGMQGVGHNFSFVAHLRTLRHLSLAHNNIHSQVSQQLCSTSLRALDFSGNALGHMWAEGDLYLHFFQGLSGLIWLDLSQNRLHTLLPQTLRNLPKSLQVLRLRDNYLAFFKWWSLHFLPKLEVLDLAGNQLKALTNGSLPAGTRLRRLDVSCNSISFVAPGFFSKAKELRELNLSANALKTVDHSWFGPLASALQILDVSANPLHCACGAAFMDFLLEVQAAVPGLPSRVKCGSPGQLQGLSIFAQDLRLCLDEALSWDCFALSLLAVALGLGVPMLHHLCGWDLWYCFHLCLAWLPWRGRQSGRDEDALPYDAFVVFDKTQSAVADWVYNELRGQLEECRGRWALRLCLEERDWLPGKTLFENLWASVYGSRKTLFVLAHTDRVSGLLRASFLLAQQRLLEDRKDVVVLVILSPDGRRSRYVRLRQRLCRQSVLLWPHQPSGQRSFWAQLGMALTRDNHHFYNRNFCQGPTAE
Procedure, shortened: (§1)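 Ramos Blue B reporter cells were pre-treated 30 min at 37°C, 5% CO2 with increasing concentrations of test compound or 0.25% v/v DMSO. They were then stimulated with the respective agonist, and reporter activity was read.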

TLR2/6 = TLR2/6 (Homo sapiens, UniProt O60603+Q9Y2C9); test: Ramos Blue reporter B cell line, FSL-1 stimulation; format: cell-based; conditions: Ramos cells; up to 10 μM; n = 4, data not shown
Sequence of TLR2/6 (O60603 21-784): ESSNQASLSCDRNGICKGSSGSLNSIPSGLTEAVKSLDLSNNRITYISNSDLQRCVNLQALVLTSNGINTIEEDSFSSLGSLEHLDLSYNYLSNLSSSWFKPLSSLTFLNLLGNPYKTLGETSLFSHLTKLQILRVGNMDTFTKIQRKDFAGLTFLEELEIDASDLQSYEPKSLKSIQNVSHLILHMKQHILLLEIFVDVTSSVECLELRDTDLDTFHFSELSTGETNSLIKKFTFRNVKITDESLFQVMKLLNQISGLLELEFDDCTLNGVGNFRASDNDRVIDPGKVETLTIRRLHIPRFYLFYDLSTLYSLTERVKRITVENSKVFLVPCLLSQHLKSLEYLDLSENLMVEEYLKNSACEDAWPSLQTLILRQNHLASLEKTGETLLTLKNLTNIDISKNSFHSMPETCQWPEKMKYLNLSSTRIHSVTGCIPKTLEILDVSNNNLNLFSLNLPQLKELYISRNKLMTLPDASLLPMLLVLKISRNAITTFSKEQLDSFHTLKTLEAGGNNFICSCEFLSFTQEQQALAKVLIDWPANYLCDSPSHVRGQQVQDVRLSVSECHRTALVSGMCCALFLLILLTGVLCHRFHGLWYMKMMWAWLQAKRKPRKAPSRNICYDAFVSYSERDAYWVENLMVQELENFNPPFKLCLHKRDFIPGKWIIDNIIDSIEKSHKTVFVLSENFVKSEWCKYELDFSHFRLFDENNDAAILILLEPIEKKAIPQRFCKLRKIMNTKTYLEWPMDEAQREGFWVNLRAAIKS
Sequence of TLR2/6 (Q9Y2C9 32-796): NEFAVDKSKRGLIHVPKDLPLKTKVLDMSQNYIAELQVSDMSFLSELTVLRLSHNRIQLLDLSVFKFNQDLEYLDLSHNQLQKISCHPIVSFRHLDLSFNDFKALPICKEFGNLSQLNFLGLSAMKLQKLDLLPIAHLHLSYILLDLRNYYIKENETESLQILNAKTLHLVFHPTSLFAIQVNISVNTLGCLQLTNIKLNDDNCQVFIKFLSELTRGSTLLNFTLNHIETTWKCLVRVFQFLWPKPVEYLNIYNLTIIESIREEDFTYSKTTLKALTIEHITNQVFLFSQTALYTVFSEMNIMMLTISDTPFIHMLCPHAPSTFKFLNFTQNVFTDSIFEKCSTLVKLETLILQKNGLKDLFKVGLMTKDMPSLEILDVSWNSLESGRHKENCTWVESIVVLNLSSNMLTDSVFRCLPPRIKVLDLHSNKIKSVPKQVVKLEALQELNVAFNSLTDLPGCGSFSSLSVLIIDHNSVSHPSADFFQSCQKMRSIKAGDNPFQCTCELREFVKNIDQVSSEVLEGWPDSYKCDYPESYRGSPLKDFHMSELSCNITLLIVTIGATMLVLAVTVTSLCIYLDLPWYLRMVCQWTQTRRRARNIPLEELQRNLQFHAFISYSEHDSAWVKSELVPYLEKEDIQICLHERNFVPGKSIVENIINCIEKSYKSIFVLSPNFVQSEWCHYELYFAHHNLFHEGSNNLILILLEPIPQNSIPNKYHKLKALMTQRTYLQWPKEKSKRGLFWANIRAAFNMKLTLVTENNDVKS
Procedure, shortened: as §1

TLR1/2 = TLR1/2 (Homo sapiens, UniProt O60603+Q15399); test: Human PBMC cytokine secretion, TLR1/2 agonist; format: cell-based; conditions: human PBMCs; up to 10 μM; n = 5 donors, data not shown
Sequence of TLR1/2 (Q15399 25-786): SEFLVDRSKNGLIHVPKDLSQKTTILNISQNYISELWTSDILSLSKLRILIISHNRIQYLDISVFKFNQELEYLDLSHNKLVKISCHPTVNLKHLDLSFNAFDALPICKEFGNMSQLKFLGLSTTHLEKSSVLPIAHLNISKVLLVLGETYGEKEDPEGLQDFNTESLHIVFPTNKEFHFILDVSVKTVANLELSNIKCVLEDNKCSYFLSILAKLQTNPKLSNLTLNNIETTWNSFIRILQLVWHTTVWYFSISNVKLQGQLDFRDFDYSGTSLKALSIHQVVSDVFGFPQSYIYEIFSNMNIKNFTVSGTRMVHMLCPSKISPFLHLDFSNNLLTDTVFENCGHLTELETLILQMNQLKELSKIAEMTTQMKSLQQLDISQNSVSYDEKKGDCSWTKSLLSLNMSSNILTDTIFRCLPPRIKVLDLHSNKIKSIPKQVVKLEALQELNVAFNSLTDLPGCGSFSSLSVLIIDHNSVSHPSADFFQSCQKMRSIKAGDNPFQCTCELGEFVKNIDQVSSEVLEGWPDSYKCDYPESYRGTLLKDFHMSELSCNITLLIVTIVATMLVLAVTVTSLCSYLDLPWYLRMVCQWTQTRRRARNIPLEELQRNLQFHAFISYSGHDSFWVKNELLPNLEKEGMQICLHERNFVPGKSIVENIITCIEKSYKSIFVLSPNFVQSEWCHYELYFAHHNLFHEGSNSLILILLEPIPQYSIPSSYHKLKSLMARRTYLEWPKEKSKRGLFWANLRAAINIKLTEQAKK
Sequence of TLR1/2 (O60603 21-784): as the sequence (O60603 21-784) above
Procedure, shortened: (§2)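 Human PBMCs were pre-incubated 30 min with test compound, then stimulated with the respective TLR or IL-1R agonist at doses from earlier work. Cytokines in supernatants were quantified by immunoassay. Viability across the dose range was checked by CellTiter-Glo.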

TLR5 = TLR5 (Homo sapiens, UniProt O60602); test: Human PBMC cytokine secretion, TLR5 agonist; format: cell-based; conditions: human PBMCs; up to 10 μM; n = 5 donors, data not shown
Sequence of TLR5 (O60602 21-858): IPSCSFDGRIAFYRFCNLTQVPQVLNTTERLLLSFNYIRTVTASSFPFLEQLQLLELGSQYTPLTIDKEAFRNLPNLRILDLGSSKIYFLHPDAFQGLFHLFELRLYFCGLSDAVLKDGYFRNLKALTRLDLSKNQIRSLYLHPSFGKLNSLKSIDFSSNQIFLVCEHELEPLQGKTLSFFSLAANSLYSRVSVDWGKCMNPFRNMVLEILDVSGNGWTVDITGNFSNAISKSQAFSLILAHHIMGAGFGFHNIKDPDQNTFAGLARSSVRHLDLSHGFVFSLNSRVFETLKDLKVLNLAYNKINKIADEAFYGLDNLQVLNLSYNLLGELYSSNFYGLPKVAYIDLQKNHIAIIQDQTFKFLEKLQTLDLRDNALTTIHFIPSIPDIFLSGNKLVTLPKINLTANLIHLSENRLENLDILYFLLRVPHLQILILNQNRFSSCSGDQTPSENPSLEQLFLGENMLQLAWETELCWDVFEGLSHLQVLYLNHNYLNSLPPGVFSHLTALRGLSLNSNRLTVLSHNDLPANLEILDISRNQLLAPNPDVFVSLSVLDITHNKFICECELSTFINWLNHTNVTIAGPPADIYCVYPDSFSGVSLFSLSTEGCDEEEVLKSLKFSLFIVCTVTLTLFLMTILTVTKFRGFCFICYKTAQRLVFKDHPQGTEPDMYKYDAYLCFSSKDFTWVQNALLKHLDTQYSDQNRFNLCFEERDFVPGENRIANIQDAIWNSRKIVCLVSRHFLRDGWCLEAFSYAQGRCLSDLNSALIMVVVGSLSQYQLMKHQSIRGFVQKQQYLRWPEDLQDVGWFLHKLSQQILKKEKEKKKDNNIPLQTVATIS
Procedure, shortened: as §2

[1] = test system: PMA-mediated ROS secretion from neutrophils; test: Human neutrophil ROS production, PMA stimulation; format: cell-based
Procedure, shortened: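 Cells were pre-treated 30 min with increasing concentrations of test compound or 0.1% v/v DMSO. They were then stimulated 30 min at 37°C, 5% CO2 with TL8-506 or PMA (50 ng/mL). ROS was detected with 2 μM dihydrorhodamine for 15 min at 37°C and read by flow cytometry. Signals were normalized to vehicle; viability was checked by CellTiter-Glo.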

[2] = test system: SLE immune-complex-driven IFN-α response in PBMCs; test: IFN-α release from PBMCs stimulated with SLE patient sera immune complexes; format: cell-based, human; conditions: PBMCs
TLR7 = molecular target: T2, TLR7 (Mus musculus, UniProt P58681); test: Chronic TLR7 activation in vivo assay; conditions: 129/Sv mice; R848 plus MHV370 vs R848 plus vehicle
T2 sequence (P58681 27-1050): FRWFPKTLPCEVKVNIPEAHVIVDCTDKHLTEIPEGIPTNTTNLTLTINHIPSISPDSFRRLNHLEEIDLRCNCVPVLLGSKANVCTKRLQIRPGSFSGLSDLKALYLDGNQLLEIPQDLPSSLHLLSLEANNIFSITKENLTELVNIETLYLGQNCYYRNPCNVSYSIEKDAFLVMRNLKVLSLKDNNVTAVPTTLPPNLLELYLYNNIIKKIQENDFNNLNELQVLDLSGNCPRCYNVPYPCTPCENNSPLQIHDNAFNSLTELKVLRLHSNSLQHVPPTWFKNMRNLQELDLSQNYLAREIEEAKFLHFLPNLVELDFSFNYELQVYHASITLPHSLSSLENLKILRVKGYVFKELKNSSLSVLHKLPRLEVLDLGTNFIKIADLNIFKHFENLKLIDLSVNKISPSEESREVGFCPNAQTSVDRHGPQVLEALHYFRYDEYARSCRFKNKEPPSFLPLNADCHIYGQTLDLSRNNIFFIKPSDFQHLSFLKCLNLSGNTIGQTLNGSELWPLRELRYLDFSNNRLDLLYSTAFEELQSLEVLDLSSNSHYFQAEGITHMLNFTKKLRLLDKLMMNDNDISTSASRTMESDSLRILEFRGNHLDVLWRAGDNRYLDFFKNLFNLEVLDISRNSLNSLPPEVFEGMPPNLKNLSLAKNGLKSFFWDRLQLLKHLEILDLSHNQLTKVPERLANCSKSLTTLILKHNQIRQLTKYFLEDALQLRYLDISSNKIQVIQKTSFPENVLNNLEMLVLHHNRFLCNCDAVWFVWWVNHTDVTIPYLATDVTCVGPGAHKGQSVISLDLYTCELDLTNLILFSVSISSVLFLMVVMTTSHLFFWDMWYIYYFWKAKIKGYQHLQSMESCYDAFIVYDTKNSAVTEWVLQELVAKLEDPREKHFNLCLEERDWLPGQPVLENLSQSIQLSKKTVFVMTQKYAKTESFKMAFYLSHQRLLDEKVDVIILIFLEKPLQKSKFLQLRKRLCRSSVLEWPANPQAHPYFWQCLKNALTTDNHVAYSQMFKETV
Procedure, shortened: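 129/Sv mice (5 per group) received R848 i.p. at 2.5 mg/kg daily for 14 days. From day 7, groups were dosed orally b.i.d. with test compound at 15 mg/kg or with vehicle. Naive mice served as reference. Blood RNA-seq counts were filtered (≥10 counts per million in ≥4 samples) and TMM-normalized in edgeR. Differential expression was analysed with limma.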

Cc1cc(N2CCc3c(c(C)nn3CC34CCC(NC(=O)[C@@H]5COCCN5)(CC3)CC4)C2)c2cnn(C)c2n1 [MHV370, (S)-N-(4-((5-(1,6-dimethyl-1H-pyrazolo[3,4-b]pyridin-4-yl)-3-methyl-4,5,6,7-tetrahydro-1H-pyrazolo[4,3-c]pyridin-1-yl)methyl)bicyclo[2.2.2]octan-1-yl)morpholine-3-carboxamide]
inhibitory activity against endosomal TLR9 (TLR9): no or very limited inhibitory activity | interference with TLR2/6-driven activity (TLR2/6): did not interfere | interference with cytokine secretion, TLR1/2 agonist (TLR1/2): did not significantly interfere | interference with cytokine secretion, TLR5 agonist (TLR5): did not significantly interfere | block of ROS production, PMA stimulation [1]: but not with phorbol myristate acetate | immune-complex-driven responses, sera expressing dsDNA antibodies ([2]; MHV370 0.3 μM): blocked to a much lesser extent | immune-complex-driven responses, sera positive for RNP/Sm and/or SS-A, or RNP/Sm and/or SS-A plus dsDNA autoantibodies ([2]; MHV370 0.3 μM): completely blocked | IFN-α suppression, MHV370 added to HCQ ([2]; MHV370 1–10 nM combined with variable concentrations of HCQ, SLE immune complexes): almost complete suppression | inflammatory pathways (ISGs, TLR and TNF pathways), gene set enrichment in blood (TLR7): all downregulated
